From PubChem BioAssay
Most compounds without a hit are left out; they make up all but 4.5% or so of the library.
MrgX1 antag: antagonists of human MrgX1 receptor. Q96LB2. MRGX1-HEK293 calcium flux, Fluo-4, BAM8-22 antagonism; stronger effect = lower value. B-score at 10 µM. 310,000 tested, 1.3% active. AID 588676;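 active means calcium-response B-score plate-corrected more than 3 library SD below zero, starting fluorescence within 5 deviations, no agonist response on first addition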;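 further: peak minus trough fluorescence over baseline after final BAM8-22 challenge near maximal dose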
Target sequence (Q96LB2 whole entry, looked up): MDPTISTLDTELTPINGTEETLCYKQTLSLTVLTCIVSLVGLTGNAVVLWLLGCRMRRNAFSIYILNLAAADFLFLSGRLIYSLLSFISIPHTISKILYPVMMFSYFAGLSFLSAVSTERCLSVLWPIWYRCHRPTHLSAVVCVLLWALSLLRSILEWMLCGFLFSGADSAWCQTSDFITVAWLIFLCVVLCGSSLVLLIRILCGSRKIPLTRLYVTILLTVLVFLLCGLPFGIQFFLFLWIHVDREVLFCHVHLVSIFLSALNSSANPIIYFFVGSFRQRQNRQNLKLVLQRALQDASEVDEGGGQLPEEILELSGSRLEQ
RGS4 pot: potentiators or activators of RGS4. HEK293 M3R/inducible RGS4, carbachol calcium flux Fluo4; stronger effect = lower value. B-score at 10 µM. 310,000 tested, 0.92% active. AID 463111;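 active means B-score of the integrated calcium signal more than 4 SD below the library mean, with starting fluorescence not abnormally high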;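 further: negative B-score means reduced calcium response which marks RGS4 activation or potentiation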
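test system = HEK293 cells with stable M3R and inducible RGS4 | schedule = recording 10 s baseline at 1 Hz, 100 s post-agonist | technique = Fluo4-AM (2 µM) calcium-flux fluorescence, kinetic read | measure = Agonist-evoked peak-minus-minimum fluorescence over baseline, integrated ratio, B score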
RGS4 block: human RGS4 inhibition. HEK293 M3R/RGS4 inducible, Fluo-4 calcium flux; stronger effect = higher value; triggered by carbachol at its EC20. 310,000 tested, 0.45% active. B-score at 10 µM. AID 463165;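 active means B-score, a plate-corrected calcium signal, over three deviations above library mean, with baseline fluorescence within five deviations of library mean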;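 further: RGS4 expression induced by doxycycline in cells with stable M3 receptor; B-score is computed from the integrated fluorescence ratio over baseline after carbachol; higher B-score means a larger calcium signal and so more RGS4 inhibition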
Target sequence (P49798 whole entry, looked up): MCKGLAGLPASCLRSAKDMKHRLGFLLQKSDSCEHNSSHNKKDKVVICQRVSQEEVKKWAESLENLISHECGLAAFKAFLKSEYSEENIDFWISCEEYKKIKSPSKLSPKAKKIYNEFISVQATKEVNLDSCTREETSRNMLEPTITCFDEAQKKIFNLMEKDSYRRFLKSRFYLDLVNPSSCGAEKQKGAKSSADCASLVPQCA
MrgX1 agonist: agonists of human MrgX1 receptor | Q96LB2 | MrgX1-HEK293 cells, Fluo-4 calcium fluorescence, agonist mode; stronger effect = higher value | B-score at 10 µM | 310,000 tested, 0.44% active | AID 588627;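 active means calcium response B-score plate-corrected fluorescence ratio at least 3 library SD, with starting fluorescence B-score inside 5 SD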
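Assay system: MrgX1-expressing HEK293 cells / Amount: fifteen thousand cells per well / Doses: test compound in the initial addition of three / Timing: cells plated overnight, dye loaded 0.5 h 37 °C, 0.5 h room temperature / Technique: kinetic calcium dye fluorescence, Fluo-4 NW / Control set: positive and negative controls per plate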
PHOSPHO1 inh: PHOSPHO1 (human) inhibition; Q8TCT1; recombinant PHOSPHO1, absorbance phosphatase assay; inhibition, % at 13.3 µM; 290,000 tested, 1.1% active; AID 1565; in the data active means inhibition above about 60%
MrgX1 PAM: allosterically activates human MrgX1 receptor signaling | MrgX1-HEK293, Fluo-4 calcium flux, FDSS; stronger effect = higher value | 310,000 tested, 0.63% active | AID 588675 | B-score at 10 µM;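 active means plate-corrected calcium response at least 3 library SD above typical, normal starting fluorescence, not activating the receptor alone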;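 further: compound read alongside a low EC10 to EC30 dose of BAM8-22 agonist; peak minus trough fluorescence over baseline measured at the second addition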
RGS4 block valid: RGS4 inhibitor validation. 1,700 tested, 65% active. HEK293 M3R/RGS4, carbachol calcium Fluo-4 fluorescence; carbachol added at its EC20; 0 = buffer wells, 100 = carbachol control. calcium response, % at 10 µM. shares compounds with RGS4 block;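 active means duplicate-averaged calcium response above the buffer-only control mean plus 5 SD of those controls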;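 further: integrated fluorescence ratio F max minus min over baseline F0; higher response in RGS4-induced cells means RGS4 inhibition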
RGS4 uninduced: counter-screen for RGS4 inhibitors: effect in non-induced cells; 1,900 tested, 20% active; activity (percent), % at 10 µM; shares compounds with RGS4 block; HEK293 M3R non-induced, carbachol calcium Fluo-4; submaximal (EC20) carbachol stimulus; buffer wells 0%, carbachol control wells 100%; call rule not given here;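 further: RGS4 induction absent so cells express M3R without RGS4; higher means more calcium signal and flags a non-specific hit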
M3R basal Ca ctr: signal in non-induced cells without carbachol, RGS4 inhibitor counter-screen | shares compounds with RGS4 block | HEK293 M3R/RGS4 non-induced, Fluo-4 calcium, no carbachol; normalised: buffer wells 0%, carbachol wells 100% | calcium response (agonist-mode artifact), % at 10 µM | 1,900 tested, 22% active | AID 493001;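 active means duplicate-averaged calcium rise in uninduced cells above buffer wells' mean plus 5 SD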
Large screens that a line does not name were inactive (follow-up assays come after a bar, where shown).

CC(C)(C)N1C(=O)[C@H]2[C@@H](c3ccc(Br)cc3)N3C(=O)N(c4cccc(Cl)c4)C(=O)[C@@]3(Cc3ccccc3)[C@H]2C1=O	none (no result: PHOSPHO1 inh)
CCOC(=O)COc1ccc(/C=C/[N+](=O)[O-])c(OCC(=O)OCC)c1	RGS4 block 11 | RGS4 block valid 24% | RGS4 uninduced 34% | M3R basal Ca ctr inactive
CCOC(=O)c1nn(C23CC4CC(CC(C4)C2)C3)c2c1C(=O)N(c1ccc(C)cc1)C2=O	RGS4 block 5.17 | RGS4 block valid inactive | RGS4 uninduced inactive | M3R basal Ca ctr 99.5%
COc1cccc(/C=C2/C(=O)NN(c3ccc(C)c(C)c3)C2=O)c1	RGS4 block 15.4 | RGS4 block valid 9.5% | RGS4 uninduced inactive | M3R basal Ca ctr inactive
CCc1cccc(NC(=S)N(CCCOC(C)C)C2CCN(C(C)=O)CC2)c1	none
Cc1ccc(CNC(=O)C2CCCN2S(=O)(=O)c2ccc(F)cc2)cc1 (stereo not drawn)	none
COc1ccccc1/C=C/C(=O)OCC(=O)NCc1ccco1	none
O=C(O)c1ccc(Cn2cc(/C=C\[N+](=O)[O-])c3ccccc32)o1	none | RGS4 block valid inactive | RGS4 uninduced inactive | M3R basal Ca ctr inactive
O=C(CCN1CCN(c2ccccc2)CC1)c1ccc(Cl)cc1	RGS4 block 24 | RGS4 block valid inactive | RGS4 uninduced 35% | M3R basal Ca ctr 20%
COC(=O)c1ccc(Cn2cc(/C=C\[N+](=O)[O-])c3ccccc32)o1	RGS4 block 5.4 | RGS4 block valid 67% | RGS4 uninduced 48% | M3R basal Ca ctr 40%
COc1ccc(C(=O)O)cc1NC(=S)NC(=O)c1ccc(-c2ccc(Cl)cc2)o1	RGS4 block 4.83 (no result: MrgX1 antag, MrgX1 agonist, MrgX1 PAM) | RGS4 block valid inactive | RGS4 uninduced inactive | M3R basal Ca ctr inactive
O=C(CCSc1ccccn1)c1ccccc1	RGS4 block 5.73 | RGS4 block valid 5.0% | RGS4 uninduced 35.5% | M3R basal Ca ctr 18.5%
CC1=C(C(=O)Nc2cccc(C(=O)NCc3ccccc3C)c2)SCCO1	none
O=C(N/N=C/c1ccncc1)c1cccc(NC(=O)c2ccc(Cl)cc2)c1	none
COC(=O)c1ccc(C23CC4(C2)[C@H](CN(CC2CCCCC2)[C@@H]4c2ccccc2)C3c2ccccc2)cc1 (stereo partly drawn)	none
Oc1c(Cl)cc(Cl)c2c1NCCC2	RGS4 block 9.3 (no result: MrgX1 antag, MrgX1 agonist, MrgX1 PAM) | RGS4 block valid 64% | RGS4 uninduced inactive | M3R basal Ca ctr inactive
Clc1ccccc1-c1nnc2sc(-c3ccncc3)nn12	none
O=C(CC1S/C(=N/N=C2CCCCCC2)NC1=O)Nc1ccc(Br)cc1F (stereo not drawn)	none
C[C@H]1[C@H](C)CC[C@]2(C(=O)O)CC[C@]3(C)C(=CC[C@@H]4[C@@]5(C)CC[C@H](O)C(C)(C)[C@@H]5CC[C@]43C)[C@H]12	none
O=C(Nc1nc(-c2cccs2)c(-c2ccccc2)s1)c1ccco1	RGS4 block 14 | RGS4 block valid 43% | RGS4 uninduced 52% | M3R basal Ca ctr inactive
CCn1c(C(=O)OC)cc2c1ccn2-c1ccc(F)cc1	none | RGS4 uninduced inactive | M3R basal Ca ctr inactive
CCC(=O)N1CCN(c2ccc(NC(=O)COc3ccc(C)cc3C)cc2)CC1	none
CCSC1=C(C#N)C(c2ccc3c(c2)OCO3)C2=C(CCCC2=O)N1 (stereo not drawn)	none
COc1cccc(C=Nc2ccccc2C(=O)Nc2ccccc2)c1O	none
CCOc1ccc(/C=C/[N+](=O)[O-])c2ccccc12	RGS4 block 23, MrgX1 agonist 42 | RGS4 block valid 45% | RGS4 uninduced inactive | M3R basal Ca ctr 27%
CCn1nc([N+](=O)[O-])c(C(C#N)c2nc3ccccc3n2C)c(Cl)c1=O (stereo not drawn)	none
O=C(CC(Nc1ccc(F)cc1)C(=O)OCC(=O)c1cccs1)c1ccccc1 (stereo not drawn)	RGS4 block 6.2 | RGS4 block valid inactive | RGS4 uninduced inactive | M3R basal Ca ctr inactive
CCN(CC)CCOC(=O)c1ccc(NC(=O)CNC(=O)C2CCCCC2)cc1	none
Cc1ccc(SC(CC(=O)c2ccc(C)cc2)C(=O)O)cc1 (stereo not drawn)	RGS4 block 4.67 | RGS4 block valid 8.0% | RGS4 uninduced inactive | M3R basal Ca ctr inactive
Cc1ccc(Sc2c(C)[nH]n(C(C)(C)C)c2=O)cc1	none
COc1ccc(NC(=S)NC(=O)CC(C)C)c(OC)c1	none
O=C(COC(=O)c1ccccc1-n1cnnn1)c1ccc(F)c(F)c1	none (no result: PHOSPHO1 inh)
CC1C/C(=C/c2ccncc2)C(=O)/C(=C/c2ccncc2)C1 (stereo not drawn)	RGS4 block 28.3, MrgX1 PAM 7.95 | RGS4 block valid 120.5% | RGS4 uninduced inactive | M3R basal Ca ctr 7.5%
COc1ccc(-c2csc(NC(=O)Cc3cc(OC)c(OC)c(OC)c3)n2)cc1OC	none
Cc1nnc(Sc2cc(NCCO)c([N+](=O)[O-])c3nonc23)s1	none (no result: MrgX1 antag, MrgX1 agonist, MrgX1 PAM) | RGS4 block valid inactive | RGS4 uninduced inactive | M3R basal Ca ctr inactive
CCOC(=O)Cn1cc(/C=C/[N+](=O)[O-])c2ccccc21	RGS4 block 17, MrgX1 agonist 33 | RGS4 block valid 56% | RGS4 uninduced 61% | M3R basal Ca ctr 14%
O=c1[nH]c2ccc(Cl)cc2c(-c2ccccc2)c1CN1CCOCC1	none (no result: RGS4 pot, RGS4 block)
O=[N+]([O-])/C=C/c1cn(Cc2ccc(Cl)cc2)c2ccccc12	RGS4 block 8.6 | RGS4 block valid 24% | RGS4 uninduced inactive | M3R basal Ca ctr 76%
CSc1nnc(-c2cc(Br)ccc2N=Cc2c(C)[nH]n(-c3ccccc3)c2=O)c(=O)[nH]1	none
Cc1ccccc1C(=O)Nc1nnc(S(=O)(=O)N2CCCCCC2)s1	none
COc1ccc(C(C[N+](=O)[O-])c2c(C)cc3ccccn23)c(OC)c1 (stereo not drawn)	RGS4 block 13.2, MrgX1 agonist 40.8 | RGS4 block valid inactive | RGS4 uninduced inactive | M3R basal Ca ctr inactive
CC(=O)N1N=C(c2cccc(Cl)c2)OC1c1ccc(C(C)C)cc1 (stereo not drawn)	none
CCC(CC)NC(=O)c1ccc(NS(=O)(=O)c2ccc3[nH]c(=O)[nH]c3c2)cc1	none
COC(=O)c1nn(C23CC4CC(CC(C4)C2)C3)c2c1C(=O)N(c1ccc(Br)cc1)C2=O	RGS4 block 5.87 | RGS4 block valid 7.5% | RGS4 uninduced inactive | M3R basal Ca ctr inactive
